8 compounds from ChEMBL document CHEMBL1138520, “Molecular and conformational determinants of pituitary adenylate cyclase-activating polypeptide (PACAP) for activation of the PAC1 receptor” (J Med Chem, 2009) can be followed below.

As usually defined, the pIC50 is −log10 of the IC50, conventionally taken in molar units.

pIC50: −log10 of the molar value. Calls of active or inactive are those of the source. No cut-off for these calls is given here.

The target in assay [1] is T1, Pituitary adenylate cyclase-activating polypeptide type I receptor (Homo sapiens, UniProt P41586). The experiment in a line: Displacement of [125I]Ac-PACAP27 from human recombinant PAC1 receptor expressed in CHO cells by gamma- counter. Type of assay: cell-based. (In general: In a radioligand displacement assay an active substance lowers the binding of a labelled ligand.)
Target sequence in this assay (P41586 whole entry): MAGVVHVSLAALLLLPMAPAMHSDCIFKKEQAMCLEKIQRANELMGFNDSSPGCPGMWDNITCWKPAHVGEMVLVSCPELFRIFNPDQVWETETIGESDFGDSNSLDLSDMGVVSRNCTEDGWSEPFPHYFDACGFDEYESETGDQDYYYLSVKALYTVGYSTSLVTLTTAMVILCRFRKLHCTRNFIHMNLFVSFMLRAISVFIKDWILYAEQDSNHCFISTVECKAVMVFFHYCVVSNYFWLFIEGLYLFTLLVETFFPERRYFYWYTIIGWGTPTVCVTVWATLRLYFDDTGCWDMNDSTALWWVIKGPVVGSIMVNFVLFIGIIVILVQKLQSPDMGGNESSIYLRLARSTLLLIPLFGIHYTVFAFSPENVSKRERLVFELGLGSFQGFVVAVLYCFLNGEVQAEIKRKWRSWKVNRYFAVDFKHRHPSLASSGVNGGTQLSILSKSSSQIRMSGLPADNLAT

Assay [2] addresses T1, Pituitary adenylate cyclase-activating polypeptide type I receptor. Description: Agonist activity at human recombinant PAC1 receptor expressed in CHO cells assessed as PACAP38-induced calcium mobilization at 1 uM by FLIPR assay. Type of assay: functional, cell-based. For orientation: A change in cytosolic calcium serves as a functional read-out for many receptors and channels.
Target sequence in this assay (P41586 whole entry): as above

Assay [3] has the same target. Description: Agonist activity at human recombinant PAC1 receptor expressed in CHO cells assessed as PACAP38-induced calcium mobilization at 1 uM by FLIPR assay relative to PACAP38. Type of assay: functional, cell-based.
Target sequence in this assay (P41586 21-468 limits assumed): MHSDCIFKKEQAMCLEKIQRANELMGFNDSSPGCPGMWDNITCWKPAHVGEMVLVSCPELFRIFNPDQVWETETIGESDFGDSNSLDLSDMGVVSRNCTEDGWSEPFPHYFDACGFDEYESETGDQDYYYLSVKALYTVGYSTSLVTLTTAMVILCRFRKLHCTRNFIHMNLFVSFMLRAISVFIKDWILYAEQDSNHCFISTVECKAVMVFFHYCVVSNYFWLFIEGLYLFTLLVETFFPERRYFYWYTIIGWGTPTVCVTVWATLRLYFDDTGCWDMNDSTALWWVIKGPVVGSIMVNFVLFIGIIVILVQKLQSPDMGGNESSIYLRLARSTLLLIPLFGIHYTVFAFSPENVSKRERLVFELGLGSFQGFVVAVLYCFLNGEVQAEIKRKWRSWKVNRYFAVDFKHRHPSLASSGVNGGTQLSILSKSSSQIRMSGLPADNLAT
The target is the same in assay [4]. The experiment in a line: Antagonist activity at human recombinant PAC1 receptor expressed in CHO cells assessed as reduction in PACAP38-induced calcium mobilization by FLIPR assay. Type of assay: functional, cell-based. The settings on record: read-out: pA2 (converted). In short, it runs like this:
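PAC1-CHO cells were loaded with fluo-4 and preincubated 15 min with antagonist at 0.1, 1 or 10 µM. PACAP38 concentration-response curves for calcium mobilization were then recorded. pA2 was estimated by Schild plot from concentration ratios; 4-10 independent assays in duplicate.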
Target sequence in this assay (P41586 whole entry): as the sequence (P41586 whole entry) above

The target is the same in assay [5]. The experiment in a line: Antagonist activity at human recombinant PAC1 receptor expressed in CHO cells assessed as reduction in PACAP38-induced calcium mobilization at 10 uM by FLIPR assay. Type of assay: functional, cell-based. Put shortly:
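Fluo-4-loaded CHO cells stably expressing human PAC1 were exposed for 15 min to 10^-5 M peptide before reading. They were then challenged with 10^-6 M PACAP38, and the reduction in fluorescence calcium response was recorded (ex 480/em 525 nm, 150 s).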
Target sequence in this assay (P41586 21-468 limits assumed): as the sequence (P41586 21-468 limits assumed) above

On to `CC[C@H](C)[C@@H](C(=O)N[C@@H](Cc1ccccc1)C(=O)N[C@H](C(=O)N[C@@H](CC(=O)O)C(=O)N[C@@H](CO)C(=O)N[C@@H](Cc1ccc(O)cc1)C(=O)N[C@@H](CO)C(=O)N[C@@H](CCCNC(=N)N)C(=O)N[C@@H](Cc1ccc(O)cc1)C(=O)N[C@@H](CCCNC(=N)N)C(=O)N[C@@H](CCCCN)C(=O)N[C@@H](CCC(N)=O)C(=O)N[C@@H](CCSC)C(=O)N[C@@H](C)C(=O)N[C@H](C(=O)N[C@@H](CCCCN)C(=O)N[C@@H](CCCCN)C(=O)N[C@@H](Cc1ccc(O)cc1)C(=O)N[C@@H](CC(C)C)C(=O)N[C@@H](C)C(=O)N[C@@H](C)C(=O)N[C@H](C(=O)N[C@@H](CC(C)C)C(=O)NCC(=O)N[C@@H](CCCCN)C(=O)N[C@@H](CCCNC(=N)N)C(=O)N[C@@H](Cc1ccc(O)cc1)C(=O)N[C@@H](CCCCN)C(=O)N[C@@H](CCC(N)=O)C(=O)N[C@@H](CCCNC(=N)N)C(=O)N[C@H](C(=O)N[C@@H](CCCCN)C(=O)N[C@@H](CC(N)=O)C(=O)N[C@@H](CCCCN)C(N)=O)C(C)C)C(C)C)C(C)C)[C@@H](C)O)N(C)C(=O)CNC(=O)[C@H](CC(=O)O)NC(=O)[C@H](CO)NC(=O)[C@@H](N)Cc1cnc[nH]1`, for which the pIC50 in assay [1] is 6.80. Also, the EC50 result in assay [2] is listed as “Not Active”. In addition, the Emax result in assay [3] was “inactive”. Moreover, the Kb in assay [4] is 52.5 nM.

With `CC[C@H](C)[C@H](NC(=O)CN(C)C(=O)[C@H](CC(=O)O)NC(=O)[C@H](CO)NC(=O)[C@@H](N)Cc1cnc[nH]1)C(=O)N[C@@H](Cc1ccccc1)C(=O)N[C@H](C(=O)N[C@@H](CC(=O)O)C(=O)N[C@@H](CO)C(=O)N[C@@H](Cc1ccc(O)cc1)C(=O)N[C@@H](CO)C(=O)N[C@@H](CCCNC(=N)N)C(=O)N[C@@H](Cc1ccc(O)cc1)C(=O)N[C@@H](CCCNC(=N)N)C(=O)N[C@@H](CCCCN)C(=O)N[C@@H](CCC(N)=O)C(=O)N[C@@H](CCSC)C(=O)N[C@@H](C)C(=O)N[C@H](C(=O)N[C@@H](CCCCN)C(=O)N[C@@H](CCCCN)C(=O)N[C@@H](Cc1ccc(O)cc1)C(=O)N[C@@H](CC(C)C)C(=O)N[C@@H](C)C(=O)N[C@@H](C)C(=O)N[C@H](C(=O)N[C@@H](CC(C)C)C(=O)NCC(=O)N[C@@H](CCCCN)C(=O)N[C@@H](CCCNC(=N)N)C(=O)N[C@@H](Cc1ccc(O)cc1)C(=O)N[C@@H](CCCCN)C(=O)N[C@@H](CCC(N)=O)C(=O)N[C@@H](CCCNC(=N)N)C(=O)N[C@H](C(=O)N[C@@H](CCCCN)C(=O)N[C@@H](CC(N)=O)C(=O)N[C@@H](CCCCN)C(N)=O)C(C)C)C(C)C)C(C)C)[C@@H](C)O`, the pIC50 in assay [1] is 7.01. For the same compound, in assay [2], the EC50 entry is “Not Active”. Besides, the Emax entry in assay [3] is “inactive”. For the same compound, the Kb in assay [4] is 4.07 nM.

In the case of `CC[C@H](C)[C@H](NC(=O)CNC(=O)[C@H](CC(=O)O)NC(=O)[C@H]1CCCN1C(=O)[C@@H](N)Cc1cnc[nH]1)C(=O)N[C@@H](Cc1ccccc1)C(=O)N[C@H](C(=O)N[C@@H](CC(=O)O)C(=O)N[C@@H](CO)C(=O)N[C@@H](Cc1ccc(O)cc1)C(=O)N[C@@H](CO)C(=O)N[C@@H](CCCNC(=N)N)C(=O)N[C@@H](Cc1ccc(O)cc1)C(=O)N[C@@H](CCCNC(=N)N)C(=O)N[C@@H](CCCCN)C(=O)N[C@@H](CCC(N)=O)C(=O)N[C@@H](CCSC)C(=O)N[C@@H](C)C(=O)N[C@H](C(=O)N[C@@H](CCCCN)C(=O)N[C@@H](CCCCN)C(=O)N[C@@H](Cc1ccc(O)cc1)C(=O)N[C@@H](CC(C)C)C(=O)N[C@@H](C)C(=O)N[C@@H](C)C(=O)N[C@H](C(=O)N[C@@H](CC(C)C)C(=O)NCC(=O)N[C@@H](CCCCN)C(=O)N[C@@H](CCCNC(=N)N)C(=O)N[C@@H](Cc1ccc(O)cc1)C(=O)N[C@@H](CCCCN)C(=O)N[C@@H](CCC(N)=O)C(=O)N[C@@H](CCCNC(=N)N)C(=O)N[C@H](C(=O)N[C@@H](CCCCN)C(=O)N[C@@H](CC(N)=O)C(=O)N[C@@H](CCCCN)C(N)=O)C(C)C)C(C)C)C(C)C)[C@@H](C)O`, the pIC50 in assay [1] was 7.12. The EC50 result in assay [2] was “Not Active”. Besides, the Emax entry in assay [3] is “inactive”. In addition, the Kb in assay [4] is 35.5 nM.

As to `CC[C@H](C)[C@H](NC(=O)CN(C)C(=O)[C@H](CC(=O)O)NC(=O)[C@H](CO)NC(=O)[C@@H](N)Cc1cnc[nH]1)C(=O)N[C@@H](Cc1ccccc1)C(=O)N[C@H](C(=O)N[C@@H](CC(=O)O)C(=O)N[C@@H](CO)C(=O)N[C@@H](Cc1ccc(O)cc1)C(=O)N[C@@H](CO)C(=O)N[C@@H](CCCNC(=N)N)C(=O)N[C@@H](Cc1ccc(O)cc1)C(=O)N[C@@H](CCCNC(=N)N)C(=O)N[C@@H](CCCCN)C(=O)N[C@@H](CCC(N)=O)C(=O)N[C@@H](CCSC)C(=O)N[C@@H](C)C(=O)N[C@H](C(=O)N[C@@H](CCCCN)C(=O)N[C@@H](CCCCN)C(=O)N[C@@H](Cc1ccc(O)cc1)C(=O)N[C@@H](CC(C)C)C(=O)N[C@@H](C)C(=O)N[C@@H](C)C(=O)N[C@H](C(=O)N[C@@H](CC(C)C)C(N)=O)C(C)C)C(C)C)[C@@H](C)O`, the pIC50 in assay [1] was 6.51. In assay [2], the EC50 result is “Not Active”. In addition, the Emax result in assay [3] is “inactive”. In addition, the outcome in assay [5] was inactive.

With `CSCC[C@H](NC(=O)[C@H](CCC(N)=O)NC(=O)[C@H](CCCCN)NC(=O)[C@H](CCCNC(=N)N)NC(=O)[C@H](Cc1ccc(O)cc1)NC(=O)[C@H](CCCNC(=N)N)NC(=O)[C@H](CO)NC(=O)[C@H](Cc1ccc(O)cc1)NC(=O)[C@H](CO)NC(=O)[C@H](CC(=O)O)NC(=O)[C@@H](NC(=O)[C@@H](N)Cc1ccccc1)[C@@H](C)O)C(=O)N[C@@H](C)C(=O)N[C@H](C(=O)N[C@@H](CCCCN)C(=O)N[C@@H](CCCCN)C(=O)N[C@@H](Cc1ccc(O)cc1)C(=O)N[C@@H](CC(C)C)C(=O)N[C@@H](C)C(=O)N[C@@H](C)C(=O)N[C@H](C(=O)N[C@@H](CC(C)C)C(=O)NCC(=O)N[C@@H](CCCCN)C(=O)N[C@@H](CCCNC(=N)N)C(=O)N[C@@H](Cc1ccc(O)cc1)C(=O)N[C@@H](CCCCN)C(=O)N[C@@H](CCC(N)=O)C(=O)N[C@@H](CCCNC(=N)N)C(=O)N[C@H](C(=O)N[C@@H](CCCCN)C(=O)N[C@@H](CC(N)=O)C(=O)N[C@@H](CCCCN)C(N)=O)C(C)C)C(C)C)C(C)C`, in assay [1], the negative logarithm of the IC50 (pIC50) is 7.25. Further, the EC50 entry in assay [2] is on record as “Not Active”. The Emax result in assay [3] was “inactive”. Besides, in assay [4], the Kb was 11 nM.

As to `CC[C@H](C)[C@H](NC(=O)CNC(=O)[C@H](CC(=O)O)NC(=O)[C@H]1CCCN1C(=O)[C@@H](N)Cc1cnc[nH]1)C(=O)N[C@@H](Cc1ccccc1)C(=O)N[C@H](C(=O)N[C@@H](CC(=O)O)C(=O)N[C@@H](CO)C(=O)N[C@@H](Cc1ccc(O)cc1)C(=O)N[C@@H](CO)C(=O)N[C@@H](CCCNC(=N)N)C(=O)N[C@@H](Cc1ccc(O)cc1)C(=O)N[C@@H](CCCNC(=N)N)C(=O)N[C@@H](CCCCN)C(=O)N[C@@H](CCC(N)=O)C(=O)N[C@@H](CCSC)C(=O)N[C@@H](C)C(=O)N[C@H](C(=O)N[C@@H](CCCCN)C(=O)N[C@@H](CCCCN)C(=O)N[C@@H](Cc1ccc(O)cc1)C(=O)N[C@@H](CC(C)C)C(=O)N[C@@H](C)C(=O)N[C@@H](C)C(=O)N[C@H](C(=O)N[C@@H](CC(C)C)C(N)=O)C(C)C)C(C)C)[C@@H](C)O`, the pIC50 in assay [1] was 6.57. The EC50 entry in assay [2] is recorded as “Not Active”. The Emax result in assay [3] was “inactive”.

`CC[C@H](C)[C@H](NC(=O)CNC(=O)[C@H](CC(=O)O)NC(=O)[C@H](CO)NC(=O)[C@@H](N)Cc1cnc[nH]1)C(=O)N(C)[C@@H](Cc1ccccc1)C(=O)N[C@H](C(=O)N[C@@H](CC(=O)O)C(=O)N[C@@H](CO)C(=O)N[C@@H](Cc1ccc(O)cc1)C(=O)N[C@@H](CO)C(=O)N[C@@H](CCCNC(=N)N)C(=O)N[C@@H](Cc1ccc(O)cc1)C(=O)N[C@@H](CCCNC(=N)N)C(=O)N[C@@H](CCCCN)C(=O)N[C@@H](CCC(N)=O)C(=O)N[C@@H](CCSC)C(=O)N[C@@H](C)C(=O)N[C@H](C(=O)N[C@@H](CCCCN)C(=O)N[C@@H](CCCCN)C(=O)N[C@@H](Cc1ccc(O)cc1)C(=O)N[C@@H](CC(C)C)C(=O)N[C@@H](C)C(=O)N[C@@H](C)C(=O)N[C@H](C(=O)N[C@@H](CC(C)C)C(N)=O)C(C)C)C(C)C)[C@@H](C)O`: the pIC50 in assay [1] was 5.50. In addition, the EC50 result in assay [2] is listed as “Not Active”. The Emax result in assay [3] is “inactive”.

Regarding `CC[C@H](C)[C@H](NC(=O)CNC(=O)[C@H](CC(=O)O)NC(=O)[C@H](CO)NC(=O)[C@@H](N)Cc1cnc[nH]1)C(=O)N1Cc2ccccc2C1C(=O)N[C@H](C(=O)N[C@@H](CC(=O)O)C(=O)N[C@@H](CO)C(=O)N[C@@H](Cc1ccc(O)cc1)C(=O)N[C@@H](CO)C(=O)N[C@@H](CCCNC(=N)N)C(=O)N[C@@H](Cc1ccc(O)cc1)C(=O)N[C@@H](CCCNC(=N)N)C(=O)N[C@@H](CCCCN)C(=O)N[C@@H](CCC(N)=O)C(=O)N[C@@H](CCSC)C(=O)N[C@@H](C)C(=O)N[C@H](C(=O)N[C@@H](CCCCN)C(=O)N[C@@H](CCCCN)C(=O)N[C@@H](Cc1ccc(O)cc1)C(=O)N[C@@H](CC(C)C)C(=O)N[C@@H](C)C(=O)N[C@@H](C)C(=O)N[C@H](C(=O)N[C@@H](CC(C)C)C(N)=O)C(C)C)C(C)C)[C@@H](C)O` (some centres undefined), the pIC50 in assay [1] is 5.44. In addition, the EC50 entry in assay [2] is reported as “Not Active”. Further, in assay [3], the Emax result is “inactive”.
